pIC50, pKi: −log10 of the molar value.
What was measured:
[1] = Inhibition of Bacillus stearothermophilus alpha-glucosidase; set-up: species or system Geobacillus stearothermophilus
How it was run: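 Bacillus stearothermophilus α-glucosidase at 0.25–1 units per mL in 100 mM sodium phosphate, pH 6.8, room temperature. Substrate is p-nitrophenyl glycopyranoside at twice Km, with Km 1.5 mM from a Michaelis–Menten fit. Initial hydrolysis rates read at 405 nm. Compounds screened first at a single high concentration; active ones retested at lower concentrations for IC50.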

[2] = Inhibition of yeast alpha-glucosidase; set-up: species or system Saccharomyces cerevisiae
How it was run: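 Yeast α-glucosidase at 0.25–1 units per mL in 100 mM sodium phosphate, pH 6.8, room temperature. p-Nitrophenyl glycopyranoside substrate at twice Km, with Km 0.19 mM from a Michaelis–Menten fit. Initial velocities monitored at 405 nm. Compounds screened first at a single concentration; actives titrated lower to get IC50.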

[3] = Inhibition of Helix pomatia beta-mannosidase
How it was run: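 β-Mannosidase at 0.25–1 units per mL in 100 mM sodium citrate, pH 6.4, room temperature. p-Nitrophenyl glycopyranoside substrate at twice its Michaelis–Menten Km. Initial velocities read at 405 nm. Compounds screened first at a single concentration; those active titrated lower for IC50.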

[4] = Inhibition of almond beta-glucosidase; set-up: species or system Prunus dulcis
How it was run: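 β-Glucosidase at 0.25–1 units per mL in 100 mM sodium phosphate buffer, pH 6.8, room temperature. p-Nitrophenyl glycopyranoside substrate at twice its Michaelis–Menten Km. Initial hydrolysis rates read spectrophotometrically at 405 nm. Compounds screened first at one concentration; actives retested at lower levels for IC50.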

[5] = Inhibition of yeast alpha-glucosidase by Lineweaver-Burke double reciprocal plot; set-up: species or system Saccharomyces cerevisiae

| pIC50 [1] | pIC50 [2] | pIC50 [3] | pIC50 [4] | pKi [5] | SMILES |
| --- | --- | --- | --- | --- | --- |
| 5.04 | 4.42 | 4.21 | < 3.70 | – | COc1ccc([C@@H]2[C@@H](O)[C@H](O)[C@@H](CO)N2C)cc1 |
| 5.74 | 5.96 | 4.28 | 4.47 | 6.15 | COc1ccc([C@H]2N[C@H](CO)[C@@H](O)[C@@H]2O)cc1OC |
| 5.00 | 4.62 | < 3.70 | < 3.70 | – | OC[C@H]1N[C@H](c2ccc(O)cc2)[C@@H](O)[C@@H]1O [RADICAMINE B] |
| < 3.70 | < 3.70 | 4.07 | < 3.70 | – | COc1ccc([C@@H]2[C@@H](O)[C@H](O)[C@@H](CO)N2C)c(OC)c1 |
| < 3.70 | < 3.70 | < 3.70 | < 3.70 | – | CCCCN1[C@H](CO)[C@@H](O)[C@H](O)[C@H]1c1ccc(OC)c(O)c1 |
| 5.06 | 6.30 | 4.68 | 3.91 | – | COc1ccc([C@H]2N[C@H](CO)[C@@H](O)[C@@H]2O)cc1 |
| < 3.70 | < 3.70 | < 3.70 | < 3.70 | – | COc1ccc(OC)c([C@@H]2[C@@H](O)[C@H](O)[C@@H](CO)N2C)c1 |
| 5.08 | 5.11 | 3.76 | 4.02 | – | COc1ccc([C@H]2N[C@H](CO)[C@@H](O)[C@@H]2O)c(OC)c1 |
| 4.62 | 4.14 | < 3.70 | < 3.70 | – | COc1ccc([C@@H]2[C@@H](O)[C@H](O)[C@@H](CO)N2C)cc1OC |
| < 3.70 | 5.22 | < 3.70 | < 3.70 | – | COc1ccc([C@@H]2N[C@@H](CO)[C@H](O)[C@H]2O)cc1OC |
| 4.44 | 5.00 | 4.03 | 3.71 | – | OC[C@H]1N[C@H](c2ccccc2)[C@@H](O)[C@@H]1O |
| < 3.70 | < 3.70 | 3.95 | < 3.70 | – | COc1ccc([C@@H]2N[C@@H](CO)[C@H](O)[C@H]2O)cc1O [L-RADICAMINE A] |
| 4.92 | 5.38 | 4.18 | < 3.70 | – | COc1ccc([C@H]2N[C@H](CO)[C@@H](O)[C@@H]2O)cc1O [RADICAMINE A] |
| < 3.70 | 4.68 | < 3.70 | < 3.70 | – | COc1ccc([C@@H]2N[C@@H](CO)[C@H](O)[C@H]2O)cc1 |
| < 3.70 | < 3.70 | < 3.70 | < 3.70 | – | COc1ccc([C@H]2[C@H](O)[C@@H](O)[C@H](CO)N2C)cc1 |
| < 3.70 | 4.55 | 3.74 | < 3.70 | – | COc1ccc([C@@H]2[C@@H](O)[C@H](O)[C@@H](CO)N2C)cc1O |
| 4.51 | 5.62 | – | – | – | COc1cccc([C@H]2N[C@H](CO)[C@@H](O)[C@@H]2O)c1 |
| 5.40 | 5.59 | < 3.70 | 3.77 | – | COc1ccc(OC)c([C@H]2N[C@H](CO)[C@@H](O)[C@@H]2O)c1 |
